Experimental data: article PMC5855950 (RNA, 2018)

What was measured:
GADD45A mRNA = assay: Real-time PCR: GADD45A mRNA expression in HEK293 cells; assay type: cell-based, human; settings: three repeats
Outline: (§1)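 RNA was extracted from HEK293 cells with TRIzol. One µg was reverse transcribed using random hexamer primers. GADD45A and HBB transcripts were quantified with TaqMan gene expression probes on a real-time PCR system.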

DsRedCAG250 Drosophila = assay: Climbing ability assay, DsRedCAG250 Drosophila; assay type: in vivo; settings: 100 µM at third instar larval stage; elav>DsRedCAG250 flies at 5, 10 and 15 dpe
Outline: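 Flies carried elav-GAL4 and UAS-DsRedCAG250 and were reared at 25°C. Larval dosing was a 2 h feed of third instar larvae on peptide in 2% sucrose at room temperature, with climbing tested at 5, 10 and 15 dpe. Adult dosing: 5 or 10 dpe flies were starved 8 h, then fed overnight on peptide-sucrose filter paper, and tested at 10 or 15 dpe.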

Htt-exon1Q93 Drosophila = assay: Pseudopupil assay, Htt-exon1Q93 Drosophila; assay type: in vivo; settings: 100 µM at third instar larval stage, 1 dpe adults
Outline: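 Flies were raised at 21.5°C. Third instar larvae fed 2 h at room temperature on peptide in 2% sucrose solution. Rhabdomeres per ommatidium were counted by pseudopupil assay at 1 dpe for Htt-exon1Q93 flies and 12 dpe for flMJDQ84 flies. Experiments were repeated at least three times (n = 10 fly heads), as mean ± SEM, one-way ANOVA with Tukey test.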

HBB mRNA = assay: Real-time PCR: HBB mRNA expression in HEK293 cells; assay type: cell-based, human; settings: three repeats
Outline: as §1

[1] = test system: EGFPCAG78-expressing HEK293 cells; assay: LDH assay: suppression of death of EGFPCAG78-expressing HEK293 cells; assay type: cell-based, human; settings: scrambled control, Supplemental Fig. S1
Outline: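 HEK293 cells were grown in DMEM with 10% FBS at 37°C and 5% CO2 and seeded at 1 × 10^5 per well. They were lipofected with pEGFPCAG78, and TAT-peptide was added immediately after at 0.1–25 µM (8 levels). LDH activity in the medium was read at 72 h and normalised to the no-peptide control. IC50 came from variable-slope nonlinear regression; at least 3 repeats.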

For “YGRKKRRQRRRGGEDIKSRVEAASILYFIKKK [TAT-BIND-S]”, the “GADD45A mRNA expression” value (GADD45A mRNA) was “no significant change”, the “climbing defects, larval treatment” value (DsRedCAG250 Drosophila) was “had no effect” and the “retinal degeneration, Htt-exon1Q93” value (Htt-exon1Q93 Drosophila) was “but not TAT-BIND-S”. For the same sequence, the “HBB mRNA expression” value (HBB mRNA) was “no significant change” and the “effect on cell death” value [1] was “did not suppress or elicit cell death”.
